Laboratory results: ChEMBL document CHEMBL4699666, “Cyclic Peptidyl Inhibitors against CAL/CFTR Interaction for Treatment of Cystic Fibrosis” (J Med Chem, 2020)
pIC50, pKd: −log10 of the molar value. Activity calls are given as the source filed them. The calls are words filed in the database; no cut-off is given here. Positions of bridges follow the written chain, without caps; N, C: chain ends. Non-standard residues stand in square brackets, D forms with d. Residues, ends and D or L forms follow the SMILES beside them. *: point of attachment. 1Nal = N[C@@H](Cc1cccc2ccccc12)C(=O)O; 2Nal = N[C@@H](Cc1ccc2ccccc2c1)C(=O)O; Bta = N[C@@H](Cc1csc2ccccc12)C(=O)O; Pen = CC(C)(S)[C@H](N)C(=O)O; Tle = CC(C)(C)[C@H](N)C(=O)O; Nicotinoyl = O=C(c1cccnc1)*

What was measured:
[1] = target: T1, Golgi-associated PDZ and coiled-coil motif-containing protein (Homo sapiens, UniProt Q9HD26); experiment: Binding affinity to C-terminal His6 tagged CAL PDZ domain (unknown origin) expressed in Escherichia coli BL21 incubated for 1 hr using FAM-22 probe by fluorescence polarization based competition assay
[2] = Drug uptake in human HeLa cells at 5 uM incubated for 2 hrs by flow cytometry relative to CPP9; assay type: ADME, cell-based
Outline: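 Naphthofluorescein-labelled cyclic peptides (5 μM final, 0.5% DMSO, in DMEM with 10% FBS) were applied to HeLa cells, seeded the day before at 15 × 10^4 per well, for 2 h at 37 °C. Cells were washed with cold DPBS, trypsinized and analysed by flow cytometry. Mean fluorescence was expressed as % of CPP9; n = 3.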

[3] = target: T2, Na(+)/H(+) exchange regulatory cofactor NHE-RF2 (Homo sapiens, UniProt Q15599); experiment: Binding affinity to NHERF2 PDZ1 domain (unknown origin) expressed in Escherichia coli BL21 incubated for 1 hr by fluorescence polarization based competition assay
T2 sequence (Q15599 whole entry, the tested form may be a part): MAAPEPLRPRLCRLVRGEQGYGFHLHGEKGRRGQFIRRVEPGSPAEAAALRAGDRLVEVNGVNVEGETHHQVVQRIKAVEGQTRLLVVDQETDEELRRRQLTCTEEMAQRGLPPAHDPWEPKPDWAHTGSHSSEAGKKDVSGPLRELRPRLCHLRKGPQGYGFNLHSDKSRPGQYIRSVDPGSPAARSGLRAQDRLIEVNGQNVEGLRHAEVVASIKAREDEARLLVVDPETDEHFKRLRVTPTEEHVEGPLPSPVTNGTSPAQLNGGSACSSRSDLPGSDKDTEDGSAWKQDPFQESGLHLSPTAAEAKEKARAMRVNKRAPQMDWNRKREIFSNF
Outline: (§1)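 CAL, NHERF1 and NHERF2 PDZ domains carried a C-terminal His6 tag, were expressed in E. coli BL21 (0.1 mM IPTG, 16 h at 18 °C) and purified on Ni-NTA. For direct binding, 50 nM fluorescein-labelled peptide was titrated with PDZ protein (0–2.5 μM CAL; 0–25 μM NHERF1/2) in PBS pH 7.4 with 0.01% Triton X-100 and 2 mM TCEP for 1 h at room temperature. Fluorescence polarization gave KD; n = 3.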

[4] = target: T1, Golgi-associated PDZ and coiled-coil motif-containing protein; experiment: Binding affinity to C-terminal His6 tagged CAL PDZ domain (unknown origin) expressed in Escherichia coli BL21 incubated for 1 hr by fluorescence polarization assay
[5] = target: T3, Na(+)/H(+) exchange regulatory cofactor NHE-RF1 (Homo sapiens, UniProt O14745); experiment: Binding affinity to NHERF1 PDZ1 domain (unknown origin) expressed in Escherichia coli BL21 incubated for 1 hr by fluorescence polarization based competition assay; outline: as §1
T3 sequence (O14745 whole entry): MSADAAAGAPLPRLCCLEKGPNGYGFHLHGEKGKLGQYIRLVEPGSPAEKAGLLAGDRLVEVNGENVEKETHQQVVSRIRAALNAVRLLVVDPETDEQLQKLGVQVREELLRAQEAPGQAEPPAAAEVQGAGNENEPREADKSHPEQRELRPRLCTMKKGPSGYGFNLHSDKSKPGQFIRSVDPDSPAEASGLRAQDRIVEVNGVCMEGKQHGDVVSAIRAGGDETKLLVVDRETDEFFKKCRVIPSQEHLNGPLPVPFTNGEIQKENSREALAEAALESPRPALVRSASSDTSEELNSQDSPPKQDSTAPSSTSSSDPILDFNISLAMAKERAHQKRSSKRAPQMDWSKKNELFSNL

[6] = target: T2, Na(+)/H(+) exchange regulatory cofactor NHE-RF2; experiment: Binding affinity to NHERF2 PDZ2 domain (unknown origin) expressed in Escherichia coli BL21 incubated for 1 hr by fluorescence polarization based competition assay
[7] = target: T1, Golgi-associated PDZ and coiled-coil motif-containing protein; experiment: Binding affinity to C-terminal His6 tagged CAL PDZ domain (unknown origin) expressed in Escherichia coli BL21 incubated for 1 hr using FAM-ANSRWPTSII-OH probe by fluorescence polarization based competition assay
Epithelial cell = experiment: Inhibition of CAL and CFTR F508del mutant interaction in human CF-HBE cells isolated from patient with F508del mutation assessed as increase in short-circuit current at 100 nM incubated for 24 hrs in presence of 5 uM VX-809 by relative to VX-809 alone; assay type: cell-based; settings: time 2.0 hrs, in the assay text read “incubated for 2 hrs” for “incubated for 24 hrs”
Outline: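 Primary F508del-homozygous bronchial epithelia from one donor, grown at air/liquid interface, were treated with 5 μM VX-809 for 48 h, then with 100 nM peptide for 2 h. Short-circuit current was measured in an Ussing chamber and scaled to VX-809 alone (100%). Results are 2–3 replicates per condition.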

CC(=O)N[C@@H](CS)C(=O)N[C@@H](CCCNC(=N)N)C(=O)N[C@@H](CCCNC(=N)N)C(=O)N[C@@H](CCCNC(=N)N)C(=O)N[C@@H](Cc1cccc2ccccc12)C(=O)N[C@@H](Cc1c[nH]c2ccccc12)C(=O)N[C@@H](CCC(N)=O)C(=O)N[C@H](C(=O)N[C@H](C(=O)N[C@@H](CCCNC(=N)N)C(=O)N[C@H](C(=O)O)C(C)(C)C)[C@@H](C)O)C(C)(C)S (Ac-CRRR[1Nal]WQ[Pen]TR[Tle]-OH)
pIC50 [1]: 6.82

CC(=O)N[C@@H](CS)C(=O)N[C@H](CCCNC(=N)N)C(=O)N[C@@H](CCCNC(=N)N)C(=O)N[C@@H](CCCNC(=N)N)C(=O)N[C@@H](Cc1ccc2ccccc2c1)C(=O)N[C@@H](Cc1c[nH]c2ccccc12)C(=O)N[C@H](C(=O)N[C@H](C(=O)N[C@H](C(=O)N[C@@H](CCCNC(=N)N)C(=O)N[C@H](C(=O)O)C(C)(C)C)[C@@H](C)O)C(C)(C)C)C(C)(C)S (Ac-C[dR]RR[2Nal]W[Pen][Tle]TR[Tle]-OH)
Drug uptake [2]: 92%

CC(=O)N[C@@H](CS)C(=O)N[C@H](CCCNC(=N)N)C(=O)N[C@@H](CCCNC(=N)N)C(=O)N[C@@H](CCCNC(=N)N)C(=O)N[C@@H](Cc1ccc2ccccc2c1)C(=O)N[C@@H](Cc1csc2ccccc12)C(=O)N[C@H](C(=O)N[C@H](C(=O)N[C@H](C(=O)N[C@@H](CCCNC(=N)N)C(=O)N[C@H](C(=O)O)C(C)(C)C)[C@@H](C)O)C(C)(C)C)C(C)(C)S (Ac-C[dR]RR[2Nal][Bta][Pen][Tle]TR[Tle]-OH)
pIC50 [1]: 6.62
Drug uptake [2]: 518%

CC(=O)N[C@@H](CS)C(=O)N[C@@H](CCCNC(=N)N)C(=O)N[C@H](CCCNC(=N)N)C(=O)N[C@@H](CCCNC(=N)N)C(=O)N[C@@H](Cc1ccc2ccccc2c1)C(=O)N[C@@H](Cc1c[nH]c2ccccc12)C(=O)N[C@@H](CCC(N)=O)C(=O)N[C@H](C(=O)N[C@H](C(=O)N[C@@H](CCCNC(=N)N)C(=O)N[C@H](C(=O)O)C(C)(C)C)[C@@H](C)O)C(C)(C)S (Ac-CR[dR]R[2Nal]WQ[Pen]TR[Tle]-OH)
Drug uptake [2]: 17%

C[C@@H](O)[C@H](NC(=O)[C@@H](NC(=O)[C@@H]1CCCN1C(=O)[C@H](Cc1csc2ccccc12)NC(=O)[C@H](Cc1ccc2ccccc2c1)NC(=O)[C@H](CCCNC(=N)N)NC(=O)[C@H](CCCNC(=N)N)NC(=O)[C@@H](CCCNC(=N)N)NC(=O)[C@H](CS)NC(=O)COCCOCCNC(=S)Nc1ccc2c(c1)C(=O)OC21c2ccc(O)cc2Oc2cc(O)ccc21)C(C)(C)S)C(=O)N[C@@H](CCCNC(=N)N)C(=O)N[C@H](C(=O)O)C(C)(C)C
pKd [3]: 5.22
pKd [4]: 7.06
pKd [5]: 5.40
pKd [6]: 5.12

CC(=O)N[C@@H](CCCNC(=N)N)C(=O)N[C@@H](CCCNC(=N)N)C(=O)N[C@@H](Cc1ccccc1)C(=O)N[C@@H](Cc1c[nH]c2ccccc12)C(=O)N[C@@H](CCC(N)=O)C(=O)N[C@@H](CS)C(=O)N[C@H](C(=O)N[C@@H](CCCCNC(=O)c1cccnc1)C(=O)N[C@H](C(=O)O)C(C)(C)C)[C@@H](C)O (Ac-RRFWQCTK(Nicotinoyl)[Tle]-OH)
pIC50 [7]: 5.66

CC(=O)N[C@@H](CS)C(=O)N[C@H](CCCNC(=N)N)C(=O)N[C@@H](CCCNC(=N)N)C(=O)N[C@@H](CCCNC(=N)N)C(=O)N[C@@H](Cc1ccc2ccccc2c1)C(=O)N[C@@H](Cc1c[nH]c2ccccc12)C(=O)N[C@@H](CCC(N)=O)C(=O)N[C@H](C(=O)N[C@H](C(=O)N[C@@H](CCCNC(=N)N)C(=O)N[C@H](C(=O)O)C(C)(C)C)[C@@H](C)O)C(C)(C)S (Ac-C[dR]RR[2Nal]WQ[Pen]TR[Tle]-OH)
pIC50 [1]: 6.77
Drug uptake [2]: 28%

CC(=O)N[C@@H](CS)C(=O)N[C@@H](CCCNC(=N)N)C(=O)N[C@@H](CCCNC(=N)N)C(=O)N[C@@H](CCCNC(=N)N)C(=O)N[C@@H](Cc1ccccc1)C(=O)N[C@@H](Cc1cccc2ccccc12)C(=O)N[C@@H](CCC(N)=O)C(=O)N[C@@H](CS)C(=O)N[C@H](C(=O)N[C@@H](CCCNC(=N)N)C(=O)N[C@H](C(=O)O)C(C)(C)C)[C@@H](C)O (Ac-CRRRF[1Nal]QCTR[Tle]-OH)
pIC50 [1]: 5.74

C[C@@H](O)[C@H](NC(=O)[C@@H](NC(=O)[C@H](CCC(N)=O)NC(=O)[C@H](Cc1c[nH]c2ccccc12)NC(=O)[C@H](Cc1ccc2ccccc2c1)NC(=O)[C@H](CCCNC(=N)N)NC(=O)[C@H](CCCNC(=N)N)NC(=O)[C@@H](CCCNC(=N)N)NC(=O)[C@H](CS)NC(=O)CCNC(=S)Nc1ccc(-c2c3ccc(=O)cc-3oc3cc(O)ccc23)c(C(=O)O)c1)C(C)(C)S)C(=O)N[C@@H](CCCNC(=N)N)C(=O)N[C@H](C(=O)O)C(C)(C)C
pKd [3]: 5.73
pKd [4]: 6.95
pKd [5]: 5.79
pKd [6]: 5.39

CC(=O)N[C@@H](CS)C(=O)N[C@H](CCCNC(=N)N)C(=O)N[C@@H](CCCNC(=N)N)C(=O)N[C@@H](CCCNC(=N)N)C(=O)N[C@@H](Cc1ccc2ccccc2c1)C(=O)N[C@@H](Cc1csc2ccccc12)C(=O)N1CCC[C@H]1C(=O)N[C@H](C(=O)N[C@H](C(=O)N[C@@H](CCCNC(=N)N)C(=O)N[C@H](C(=O)O)C(C)(C)C)[C@@H](C)O)C(C)(C)S (Ac-C[dR]RR[2Nal][Bta]P[Pen]TR[Tle]-OH)
Drug uptake [2]: 36%

CC(=O)N[C@@H](CS)C(=O)N[C@@H](CCCNC(=N)N)C(=O)N[C@@H](CCCNC(=N)N)C(=O)N[C@@H](CCCNC(=N)N)C(=O)N[C@@H](Cc1ccc2ccccc2c1)C(=O)N[C@@H](Cc1c[nH]c2ccccc12)C(=O)N[C@@H](CCC(N)=O)C(=O)N[C@H](C(=O)N[C@H](C(=O)N[C@@H](CCCNC(=N)N)C(=O)N[C@H](C(=O)O)C(C)(C)C)[C@@H](C)O)C(C)(C)S (Ac-CRRR[2Nal]WQ[Pen]TR[Tle]-OH)
pIC50 [1]: 6.82

CC(=O)N[C@H]1CSSC(C)(C)[C@@H](C(=O)N[C@H](C(=O)N[C@H](C(=O)N[C@@H](CCCNC(=N)N)C(=O)N[C@H](C(=O)O)C(C)(C)C)[C@@H](C)O)C(C)(C)C)NC(=O)[C@H](Cc2csc3ccccc23)NC(=O)[C@H](Cc2ccc3ccccc3c2)NC(=O)[C@H](CCCNC(=N)N)NC(=O)[C@H](CCCNC(=N)N)NC(=O)[C@@H](CCCNC(=N)N)NC1=O (Ac-C[dR]RR[2Nal][Bta][Pen][Tle]TR[Tle]-OH; disulfide 1-7)
inhibition (Epithelial cell): inactive

CC(=O)N[C@@H](CS)C(=O)N[C@H](CCCNC(=N)N)C(=O)N[C@H](CCCNC(=N)N)C(=O)N[C@@H](CCCNC(=N)N)C(=O)N[C@@H](Cc1ccc2ccccc2c1)C(=O)N[C@@H](Cc1c[nH]c2ccccc12)C(=O)N[C@@H](CCC(N)=O)C(=O)N[C@H](C(=O)N[C@H](C(=O)N[C@@H](CCCNC(=N)N)C(=O)N[C@H](C(=O)O)C(C)(C)C)[C@@H](C)O)C(C)(C)S (Ac-C[dR][dR]R[2Nal]WQ[Pen]TR[Tle]-OH)
Drug uptake [2]: 23%

CC(=O)N[C@@H](CCCNC(=N)N)C(=O)N[C@@H](CCCNC(=N)N)C(=O)N[C@@H](Cc1ccccc1)C(=O)N[C@@H](Cc1c[nH]c2ccccc12)C(=O)N[C@@H](CCC(N)=O)C(=O)N[C@@H](CS)C(=O)N[C@H](C(=O)N[C@@H](CCCCNC(=N)N)C(=O)N[C@H](C(=O)O)C(C)(C)C)[C@@H](C)O
pIC50 [7]: 5.62

C[C@@H](O)[C@H](NC(=O)[C@@H](NC(=O)[C@@H]1CCCCN1C(=O)[C@H](Cc1csc2ccccc12)NC(=O)[C@H](Cc1ccc2ccccc2c1)NC(=O)[C@H](CCCNC(=N)N)NC(=O)[C@H](CCCNC(=N)N)NC(=O)[C@@H](CCCNC(=N)N)NC(=O)[C@H](CS)NC(=O)COCCOCCNC(=S)Nc1ccc2c(c1)C(=O)OC21c2ccc(O)cc2Oc2cc(O)ccc21)C(C)(C)S)C(=O)N[C@@H](CCCNC(=N)N)C(=O)N[C@H](C(=O)O)C(C)(C)C
pKd [3]: 5.86
pKd [4]: 8.22
pKd [5]: 6.11
pKd [6]: 5.13

CC(=O)N[C@@H](CCCNC(=N)N)C(=O)N[C@@H](CCCNC(=N)N)C(=O)N[C@@H](Cc1ccccc1)C(=O)N[C@@H](Cc1c[nH]c2ccccc12)C(=O)N[C@H](CS)C(=O)N[C@@H](CS)C(=O)N[C@H](C(=O)N[C@@H](CCCNC(=N)N)C(=O)N[C@H](C(=O)O)C(C)(C)C)[C@@H](C)O (Ac-RRFW[dC]CTR[Tle]-OH)
pIC50 [7]: 5.00
